Here are results for 6 compounds from paper PMC8436581 (Molecular Diversity, 2021).

For experiment [1], the target named is α-glycosidase. Conditions: cited from earlier work.
The test system of experiment [2] is α-glycosidase. Kind of experiment: Enzyme kinetic study. As to conditions: Lineweaver–Burk plot. It counts as biochemical. Summed up: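 Double-reciprocal analysis: reciprocal rate (1/V) plotted against reciprocal substrate concentration (1/[S]) at several inhibitor concentrations to assign the inhibition mode; Ki obtained from a secondary plot of inhibitor concentration [I] versus 1/Vi'max.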

Experiment [3] relates to α-glycosidase. In words: In vitro α-glycosidase inhibition assay. It is filed as biochemical. Conditions: ratio of IC50 values against acarbose.

Each structure is given as a SMILES string. “Also recorded” adds a separate entry of the source. Like-named read-outs stand apart in the source and are kept apart here.

Usually IC50 stands for the concentration that inhibits the measured activity by half. Take `C[C@H]1O[C@H](O[C@H]2[C@H](O)[C@@H](O)[C@@H](O[C@H]3[C@H](O)[C@@H](O)C(O)O[C@@H]3CO)O[C@@H]2CO)[C@H](O)[C@@H](O)[C@@H]1N[C@H]1C=C(CO)[C@@H](O)[C@H](O)[C@H]1O` (stereo partly shown) [Acarbose]: the IC50 in experiment [1] (arylthiazole-pyridine derivatives) is 856.5 ± 5.6 µM; in experiment [1] (benzimidazole bearing bis-Schiff bases), 38.5 µM; in experiment [1] (benzimidazole-1,2,3-triazole hybrids) it was 750 ± 12.5 µM; in experiment [1] (benzimidazole-based oxadiazole derivatives), 38.5 ± 0.8 µM; in experiment [1] (thiourea derivatives bearing benzimidazole), 774 µM.
In the case of `Cc1ccc(-c2ncc(NC(=O)Cn3cc(COc4ccc(-c5nc6ccc(C)cc6[nH]5)cc4)nn3)s2)cc1` [9m, 2-{4-[4-(6-Methyl-1H-1,3-benzodiazol-2-yl)phenoxymethyl]-1H-1,2,3-triazol-1-yl}-N-[2-(4-methylphenyl)-1,3-thiazol-5-yl]acetamide], the type of inhibition entry in experiment [2] is listed as “uncompetitive inhibitors; also recorded: uncompetitive type of inhibition”.
For `O=C(Cn1cc(COc2ccc(-c3nc4ccccc4[nH]3)cc2)nn1)Nc1cnc(-c2ccccc2)s1` [9a, 2-{4-[4-(1H-1,3-benzodiazol-2-yl)phenoxymethyl]-1H-1,2,3-triazol-1-yl}-N-(2-phenyl-1,3-thiazol-5-yl)acetamide], in experiment [3], the “improvement in potency compared to acarbose” value was “around 39 fold”.
Regarding `O=C(Cn1cc(COc2ccc(-c3nc4ccccc4[nH]3)cc2)nn1)Nc1cnc(-c2ccc(Br)cc2)s1` [9c, 2-{4-[4-(1H-1,3-benzodiazol-2-yl)phenoxymethyl]-1H-1,2,3-triazol-1-yl}-N-[2-(4-bromophenyl)-1,3-thiazol-5-yl]acetamide], the type of inhibition result in experiment [2] is “uncompetitive inhibitors; also recorded: uncompetitive type of inhibition”.
Consider `COc1cc(-c2nc3ccccc3[nH]2)ccc1OCc1cn(CC(=O)Nc2cnc(-c3ccc(C)cc3)s2)nn1` [9i, 2-{4-[4-(1H-1,3-benzodiazol-2-yl)-2-methoxyphenoxymethyl]-1H-1,2,3-triazol-1-yl}-N-[2-(4-methylphenyl)-1,3-thiazol-5-yl]acetamide], for which the “improvement in potency compared to acarbose” value in experiment [3] stood at 15 fold.
With `COc1cc(-c2nc3ccccc3[nH]2)ccc1OCc1cn(CC(=O)Nc2cnc(-c3ccccc3)s2)nn1` [9g, 2-{4-[4-(1H-1,3-benzodiazol-2-yl)-2-methoxyphenoxymethyl]-1H-1,2,3-triazol-1-yl}-N-(2-phenyl-1,3-thiazol-5-yl)acetamide], the type of inhibition result in experiment [2] was “uncompetitive inhibitors; also recorded: uncompetitive type of inhibition”.
